Measured values as given in ChEMBL document CHEMBL4024770, “Augmentation of Anticancer Drug Efficacy in Murine Hepatocellular Carcinoma Cells by a Peripherally Acting Competitive N-Methyl-d-aspartate (NMDA) Receptor Antagonist” (J Med Chem, 2017).
Active and inactive are the calls of the source. The calls are words filed in the database; no cut-off is given here.

How the values were obtained:
[1] = target: Glutamate receptor ionotropic, kainate 3 (Rattus norvegicus, UniProt P42264); test: Displacement of [3H]-KA from recombinant homomeric rat GluK3a receptor expressed in baculovirus infected Sf9 insect cell membranes by scintillation counting method
[2] = Displacement of [3H]-AMPA from AMPA receptor in Sprague-Dawley rat brain synaptosomes after 30 mins by scintillation counting method; format: subcellular
[3] = Displacement of [3H]-KA from KA receptor in Sprague-Dawley rat brain synaptosomes after 60 mins by scintillation counting method; format: subcellular
[4] = Displacement of [3H]-CGP-39653 from NMDA receptor in Sprague-Dawley rat brain synaptosomes after 60 mins by scintillation counting method; format: subcellular
[5] = target: Glutamate receptor ionotropic, kainate 1 (Rattus norvegicus, UniProt P22756); test: Displacement of [3H]-SYM2081 from recombinant homomeric rat GluK1 (Q)1b receptor expressed in baculovirus infected Sf9 insect cell membranes by scintillation counting method
[6] = target: Glutamate receptor ionotropic, kainate 2 (Rattus norvegicus, UniProt P42260); test: Displacement of [3H]-KA from recombinant homomeric rat GluK2 (V,C,R)a receptor expressed in baculovirus infected Sf9 insect cell membranes by scintillation counting method
[7] = target: Glutamate NMDA receptor; Grin1/Grin2a (Rattus norvegicus, UniProt P35439+Q00959); test: Antagonist activity at recombinant rat GluN1a/GluN2A expressed in Xenopus laevis oocytes assessed as inhibition of glycine/glutamate-mediated current responses by two-electrode voltage clamp method; format: cell-based
In short: (§1)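 Xenopus oocytes were injected with rat GluN1 and GluN2A–D cRNA (1:2) and recorded 2–6 days later by TEVC at room temperature, −40 mV, in Ba2+-containing recording solution, pH 7.4. Currents were evoked by 100 μM glycine plus glutamate at 2–3× EC50: 10 μM for GluN2A, 3 μM for GluN2B and GluN2C, 1 μM for GluN2D. IC50 from Hill fits per oocyte; Ki estimated.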

[8] = target: Glutamate NMDA receptor; Grin1/Grin2b (Rattus norvegicus, UniProt P35439+Q00960); test: Antagonist activity at recombinant rat GluN1a/GluN2B expressed in Xenopus laevis oocytes assessed as inhibition of glycine/glutamate-mediated current responses by two-electrode voltage clamp method; format: cell-based; in short: as §1
[9] = target: Glutamate NMDA receptor; Grin1/Grin2c (Rattus norvegicus, UniProt P35439+Q00961); test: Antagonist activity at recombinant rat GluN1a/GluN2C expressed in Xenopus laevis oocytes assessed as inhibition of glycine/glutamate-mediated current responses by two-electrode voltage clamp method; format: cell-based; in short: as §1
[10] = target: Ionotropic glutamate receptor NMDA 1/2D (Rattus norvegicus, UniProt P35439+Q62645); test: Antagonist activity at recombinant rat GluN1a/GluN2D expressed in Xenopus laevis oocytes assessed as inhibition of glycine/glutamate-mediated current responses by two-electrode voltage clamp method; format: cell-based; in short: as §1
[11] = species: Mus musculus; test: Antagonist activity at NMDA receptor in Nras driven p53 deficient mouse HCC cell membranes assessed as LPS-stimulated PGE2 levels at 10 uM after 24 hrs by LC-MS/MS method (reference value: 162 +/- 7%); parameters: scale not given: the % may be the effect or the level left
In short: (§2)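 Mouse Nras-driven p53−/− HCC cells in DMEM with 2 mM L-glutamine, 10% heat-inactivated FBS and penicillin/streptomycin. Cells incubated 24 h with or without antagonist, either without LPS or with 2.5 μg/mL LPS in the growth medium. Cells washed three times with ice-cold HBSS and lysed in acetonitrile on ice. PGE₂ in lysates measured by LC-MS/MS (LLOQ 1 nM) and expressed as % of control; n=3.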

[12] = species: Mus musculus; test: Antagonist activity at NMDA receptor in Nras driven p53 deficient mouse HCC cell membranes assessed as inhibition of NMDA-induced intracellular Ca2+ transients at 20 uM […] by fluo-4AM dye-based fluorescence assay
In short: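 Intact murine HCC cells loaded with 5 μM Fluo-4-AM for 45 min, then washed out for 20 min in BSS (mM: 2.5 KCl, 152 NaCl, 10 glucose, 2 CaCl₂, 10 HEPES, pH 7.4). 150 μM NMDA applied for 15 s by fast perfusion, alone or together with antagonist. Fluorescence imaged with 495 nm excitation on a CCD camera. Read-out is the percentage of cells showing induced Ca²⁺ transients; n=5.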

[13] = species: Mus musculus; test: Antagonist activity at NMDA receptor in Nras driven p53 deficient mouse HCC cell membranes assessed as PGE2 levels at 10 uM after 24 hrs by LC-MS/MS method relative to control; parameters: scale not given: the % may be the effect or the level left; in short: as §2
[14] = species: Mus musculus; test: Antagonist activity at NMDA receptor in Nras driven p53 deficient mouse HCC cell membranes assessed as potentiation of 1 uM sorafenib-mediated antiproliferative activity by measuring cell viability at 100 uM after 72 hrs by resazurin assay (reference value: […] +/- […]%)
[15] = species: Mus musculus; test: Antagonist activity at NMDA receptor in Nras driven p53 deficient mouse HCC cell membranes assessed as potentiation of 2.5 uM sorafenib-mediated antiproliferative activity by measuring cell viability at 100 uM after 72 hrs by resazurin assay (reference value: […] +/- […]%)
[16] = species: Mus musculus; test: Antagonist activity at NMDA receptor in Nras driven p53 deficient mouse HCC cell membranes assessed as potentiation of 5 uM sorafenib-mediated antiproliferative activity by measuring cell viability at 100 uM after 72 hrs by resazurin assay (reference value: […] +/- […]%)
[17] = species: Mus musculus; test: Antagonist activity at NMDA receptor in Nras driven p53 deficient mouse HCC cell membranes assessed as potentiation of 10 uM sorafenib-mediated antiproliferative activity by measuring cell viability at 100 uM after 72 hrs by resazurin assay (reference value: […] +/- […]%)
[18] = Antiproliferative activity against Nras driven p53 deficient mouse HCC cells assessed as cell viability at 100 uM after 72 hrs by resazurin assay relative to control; format: functional; details: read-out: Activity

Chain of Glutamate receptor ionotropic, kainate 1 (P22756 whole entry): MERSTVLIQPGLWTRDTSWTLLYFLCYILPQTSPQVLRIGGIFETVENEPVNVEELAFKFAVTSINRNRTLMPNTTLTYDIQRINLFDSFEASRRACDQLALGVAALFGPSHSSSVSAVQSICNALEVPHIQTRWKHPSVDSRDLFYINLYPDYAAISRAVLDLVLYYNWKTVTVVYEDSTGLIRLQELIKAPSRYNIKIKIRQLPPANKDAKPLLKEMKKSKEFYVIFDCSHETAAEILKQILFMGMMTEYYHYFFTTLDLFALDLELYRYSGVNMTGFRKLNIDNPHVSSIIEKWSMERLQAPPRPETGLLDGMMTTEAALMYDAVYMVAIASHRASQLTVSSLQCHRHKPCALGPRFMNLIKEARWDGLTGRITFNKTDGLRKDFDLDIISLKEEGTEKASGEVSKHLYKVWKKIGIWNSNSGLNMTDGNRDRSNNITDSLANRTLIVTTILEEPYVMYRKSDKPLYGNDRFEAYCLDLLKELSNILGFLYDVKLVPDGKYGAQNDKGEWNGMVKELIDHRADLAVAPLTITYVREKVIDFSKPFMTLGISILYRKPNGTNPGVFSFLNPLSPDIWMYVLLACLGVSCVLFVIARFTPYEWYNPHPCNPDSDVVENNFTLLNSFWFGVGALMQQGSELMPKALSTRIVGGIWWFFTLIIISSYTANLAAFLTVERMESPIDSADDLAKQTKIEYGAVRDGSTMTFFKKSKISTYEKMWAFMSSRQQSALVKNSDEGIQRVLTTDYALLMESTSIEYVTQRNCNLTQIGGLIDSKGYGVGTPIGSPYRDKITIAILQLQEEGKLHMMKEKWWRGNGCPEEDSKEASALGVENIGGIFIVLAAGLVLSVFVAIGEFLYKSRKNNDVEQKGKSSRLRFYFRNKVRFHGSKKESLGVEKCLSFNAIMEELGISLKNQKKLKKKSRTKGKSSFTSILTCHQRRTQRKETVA
Chain of Glutamate receptor ionotropic, kainate 2 (P42260 whole entry): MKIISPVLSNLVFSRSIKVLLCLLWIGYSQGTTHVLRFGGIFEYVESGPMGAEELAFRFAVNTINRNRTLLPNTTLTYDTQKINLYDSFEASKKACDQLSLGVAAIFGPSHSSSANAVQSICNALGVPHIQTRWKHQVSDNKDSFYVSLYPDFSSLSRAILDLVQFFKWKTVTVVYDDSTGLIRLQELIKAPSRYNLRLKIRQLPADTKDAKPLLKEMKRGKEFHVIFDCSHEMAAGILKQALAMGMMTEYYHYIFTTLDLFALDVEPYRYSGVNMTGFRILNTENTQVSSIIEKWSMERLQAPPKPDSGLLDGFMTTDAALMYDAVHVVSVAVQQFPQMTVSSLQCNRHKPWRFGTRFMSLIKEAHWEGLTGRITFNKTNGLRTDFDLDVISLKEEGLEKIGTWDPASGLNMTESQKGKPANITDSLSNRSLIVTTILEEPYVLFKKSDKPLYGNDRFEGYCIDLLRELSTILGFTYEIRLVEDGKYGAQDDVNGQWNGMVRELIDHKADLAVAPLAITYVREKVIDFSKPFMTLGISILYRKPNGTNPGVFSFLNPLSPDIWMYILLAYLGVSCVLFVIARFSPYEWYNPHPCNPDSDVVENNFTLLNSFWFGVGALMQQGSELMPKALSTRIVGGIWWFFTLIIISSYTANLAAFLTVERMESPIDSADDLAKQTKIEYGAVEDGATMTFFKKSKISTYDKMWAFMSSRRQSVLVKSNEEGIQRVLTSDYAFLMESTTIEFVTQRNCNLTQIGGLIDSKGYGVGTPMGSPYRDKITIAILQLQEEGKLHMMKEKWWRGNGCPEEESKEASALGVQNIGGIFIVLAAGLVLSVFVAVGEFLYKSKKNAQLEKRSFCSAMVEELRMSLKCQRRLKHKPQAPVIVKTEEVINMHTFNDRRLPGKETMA
Chain of Glutamate receptor ionotropic, kainate 3 (P42264 whole entry): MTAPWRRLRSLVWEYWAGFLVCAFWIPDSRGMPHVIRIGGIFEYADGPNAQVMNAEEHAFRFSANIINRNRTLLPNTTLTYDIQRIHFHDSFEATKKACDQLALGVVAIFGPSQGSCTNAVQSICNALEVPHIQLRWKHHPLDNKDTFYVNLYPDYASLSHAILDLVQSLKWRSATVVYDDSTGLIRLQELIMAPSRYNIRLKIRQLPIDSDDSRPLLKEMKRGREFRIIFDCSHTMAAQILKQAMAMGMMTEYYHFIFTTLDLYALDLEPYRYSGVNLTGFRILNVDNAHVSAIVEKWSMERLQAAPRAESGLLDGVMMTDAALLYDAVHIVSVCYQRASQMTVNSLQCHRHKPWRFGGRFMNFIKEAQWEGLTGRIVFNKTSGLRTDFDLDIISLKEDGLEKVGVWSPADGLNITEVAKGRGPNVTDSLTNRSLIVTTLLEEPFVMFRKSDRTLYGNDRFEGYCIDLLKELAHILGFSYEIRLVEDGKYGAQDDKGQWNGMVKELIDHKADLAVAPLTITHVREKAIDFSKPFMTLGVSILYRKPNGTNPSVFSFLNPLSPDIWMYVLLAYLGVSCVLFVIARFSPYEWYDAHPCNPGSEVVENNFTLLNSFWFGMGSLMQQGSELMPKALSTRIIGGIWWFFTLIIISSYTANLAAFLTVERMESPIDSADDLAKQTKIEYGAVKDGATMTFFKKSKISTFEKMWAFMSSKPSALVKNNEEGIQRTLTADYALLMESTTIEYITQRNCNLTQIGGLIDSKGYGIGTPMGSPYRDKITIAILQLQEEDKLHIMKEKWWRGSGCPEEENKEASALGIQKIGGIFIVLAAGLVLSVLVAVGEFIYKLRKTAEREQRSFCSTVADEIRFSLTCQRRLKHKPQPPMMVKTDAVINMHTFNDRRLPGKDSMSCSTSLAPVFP
Chain of Ionotropic glutamate receptor NMDA 1/2D (Q62645 whole entry, other chains not shown): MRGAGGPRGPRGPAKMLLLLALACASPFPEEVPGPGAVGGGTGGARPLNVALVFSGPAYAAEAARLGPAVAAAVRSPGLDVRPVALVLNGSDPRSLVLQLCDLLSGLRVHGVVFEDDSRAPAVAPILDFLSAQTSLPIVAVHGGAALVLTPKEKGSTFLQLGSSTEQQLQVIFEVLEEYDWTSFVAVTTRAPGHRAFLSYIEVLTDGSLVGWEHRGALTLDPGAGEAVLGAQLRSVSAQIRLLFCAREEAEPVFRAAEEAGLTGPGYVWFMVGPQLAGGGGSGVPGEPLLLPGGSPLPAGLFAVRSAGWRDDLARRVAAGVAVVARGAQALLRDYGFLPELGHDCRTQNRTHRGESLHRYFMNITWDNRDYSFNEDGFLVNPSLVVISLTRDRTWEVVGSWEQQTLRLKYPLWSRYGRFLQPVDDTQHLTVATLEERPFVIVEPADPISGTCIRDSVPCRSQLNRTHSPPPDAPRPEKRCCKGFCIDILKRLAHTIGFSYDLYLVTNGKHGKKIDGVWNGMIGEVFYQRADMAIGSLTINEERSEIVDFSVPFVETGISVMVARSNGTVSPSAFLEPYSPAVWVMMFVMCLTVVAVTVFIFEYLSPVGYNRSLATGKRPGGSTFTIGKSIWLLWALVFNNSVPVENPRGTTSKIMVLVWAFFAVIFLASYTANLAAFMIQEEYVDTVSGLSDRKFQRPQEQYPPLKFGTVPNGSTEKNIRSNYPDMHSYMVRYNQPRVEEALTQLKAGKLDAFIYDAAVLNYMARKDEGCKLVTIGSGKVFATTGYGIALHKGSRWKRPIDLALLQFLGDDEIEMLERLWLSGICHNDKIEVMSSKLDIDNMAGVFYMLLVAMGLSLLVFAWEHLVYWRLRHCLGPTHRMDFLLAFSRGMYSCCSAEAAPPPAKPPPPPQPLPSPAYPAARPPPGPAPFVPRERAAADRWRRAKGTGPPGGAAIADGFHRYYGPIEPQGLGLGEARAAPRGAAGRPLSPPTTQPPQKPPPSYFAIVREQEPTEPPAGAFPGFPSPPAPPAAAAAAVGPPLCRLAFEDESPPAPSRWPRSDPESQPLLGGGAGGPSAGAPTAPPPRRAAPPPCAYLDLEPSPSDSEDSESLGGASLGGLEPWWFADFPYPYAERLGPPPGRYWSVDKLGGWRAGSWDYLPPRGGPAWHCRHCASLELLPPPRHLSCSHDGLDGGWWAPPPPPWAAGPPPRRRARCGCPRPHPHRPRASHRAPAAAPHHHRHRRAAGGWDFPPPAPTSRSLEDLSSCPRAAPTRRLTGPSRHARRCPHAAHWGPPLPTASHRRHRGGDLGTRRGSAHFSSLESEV

O=C(O)[C@H]1NCC[C@@H]1c1cccc(Cl)c1
Ki [1]: > 100 µM | IC50 [2]: > 100 µM | IC50 [3]: > 100 µM | Ki [4]: > 100 µM | Ki [5]: > 100 µM | Ki [6]: > 100 µM

O=C(O)[C@H]1NCC[C@@H]1c1ccc(O)c(O)c1
IC50 [2]: > 100 µM | IC50 [3]: > 100 µM | Ki [4]: 35 µM | pKi [4]: 4.46

O=C(O)[C@H]1NCC[C@@H]1c1cccc(B(O)O)c1
Ki [1]: > 100 µM | IC50 [2]: > 100 µM | IC50 [3]: > 100 µM | Ki [4]: > 100 µM | Ki [5]: > 1000 µM | Ki [6]: > 1000 µM

N[C@H](CCCP(=O)(O)O)C(=O)O
Ki [7]: 0.39 µM | Ki [8]: 2.8 µM | Ki [9]: 5.9 µM | Ki [10]: 21 µM | Activity [11]: 110% | inhibition [12]: Active | Activity [13]: 58% | Activity [14]: 70% | Activity [15]: 63% | Activity [16]: 44% | Activity [17]: 16% | viability at 100 µM [18]: 79%

O=C(O)c1cc([C@H]2CCN[C@@H]2C(=O)O)ccc1Br
Ki [1]: > 100 µM | IC50 [2]: > 100 µM | IC50 [3]: > 100 µM | Ki [5]: > 100 µM | Ki [6]: > 100 µM

Nc1cccc([C@H]2CCN[C@@H]2C(=O)O)c1
IC50 [2]: > 100 µM | IC50 [3]: > 100 µM | Ki [4]: > 100 µM

NC(=O)c1cccc([C@H]2CCN[C@@H]2C(=O)O)c1
Ki [1]: > 100 µM | IC50 [2]: > 100 µM | IC50 [3]: > 100 µM | Ki [4]: > 100 µM | Ki [5]: > 100 µM | Ki [6]: > 100 µM

N#Cc1cccc([C@H]2CCN[C@@H]2C(=O)O)c1
Ki [1]: > 1000 µM | IC50 [2]: > 100 µM | IC50 [3]: > 100 µM | Ki [4]: > 100 µM | Ki [5]: > 1000 µM | Ki [6]: > 1000 µM

Cc1ccc([C@H]2CCN[C@@H]2C(=O)O)cc1C(=O)O
Ki [1]: > 100 µM | IC50 [2]: > 100 µM | IC50 [3]: > 100 µM | Ki [5]: > 100 µM | Ki [6]: > 100 µM

Cl.O=C(O)c1cc([C@H]2CCN[C@@H]2C(=O)O)ccc1F
Ki [1]: 11 µM | IC50 [2]: > 100 µM | IC50 [3]: 59 µM | pIC50 [3]: 4.23 | Ki [4]: 4.6 µM | pKi [4]: 5.34 | Ki [5]: 12 µM | Ki [6]: > 100 µM

O=C(O)[C@H]1NCC[C@@H]1c1cccc(C(F)(F)F)c1
Ki [1]: > 100 µM | IC50 [2]: > 100 µM | IC50 [3]: > 100 µM | Ki [4]: > 100 µM | Ki [5]: > 100 µM | Ki [6]: > 100 µM
